Series [1] can be described thus: Intrinsic clearance in human liver microsomes. In kind it is ADME, Microsome. The following applies: read-out: CLH. For orientation: Liver microsomes are a subcellular fraction often used to study metabolism.
The subject of the next series is MDR1 (P-gp), human. The series is described as follows: Apparent permeability across apical to basolateral side in MDCK cells transfected with human MDR1 gene. In kind it is ADME, cell-based, Canis lupus familiaris. The following applies: dog. An outline of the steps: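 Transport assay on MDCK cell monolayers transfected with the human MDR1 gene; flux measured in the apical-to-basolateral direction.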

The target in series [2] is Delta-type opioid receptor (Homo sapiens, UniProt P41143). The series is described as follows: Displacement of [I125]deltorphin from delta-opioid receptor overexpressed in human HEK293 cells. In kind it is cell-based.
For another series, the system named is HEK293. Description: Selectivity ratio of IC50 for mu-opioid receptor overexpressed in human HEK293 cells to IC50 for delta-opioid receptor overexpressed in human HEK293 cells. In kind it is cell-based.
For series [3], the target named is Voltage-gated inwardly rectifying potassium channel KCNH2 (Homo sapiens, UniProt Q12809). Description: Inhibition of human Erg.
Sequence of Voltage-gated inwardly rectifying potassium channel KCNH2 (Q12809 whole entry): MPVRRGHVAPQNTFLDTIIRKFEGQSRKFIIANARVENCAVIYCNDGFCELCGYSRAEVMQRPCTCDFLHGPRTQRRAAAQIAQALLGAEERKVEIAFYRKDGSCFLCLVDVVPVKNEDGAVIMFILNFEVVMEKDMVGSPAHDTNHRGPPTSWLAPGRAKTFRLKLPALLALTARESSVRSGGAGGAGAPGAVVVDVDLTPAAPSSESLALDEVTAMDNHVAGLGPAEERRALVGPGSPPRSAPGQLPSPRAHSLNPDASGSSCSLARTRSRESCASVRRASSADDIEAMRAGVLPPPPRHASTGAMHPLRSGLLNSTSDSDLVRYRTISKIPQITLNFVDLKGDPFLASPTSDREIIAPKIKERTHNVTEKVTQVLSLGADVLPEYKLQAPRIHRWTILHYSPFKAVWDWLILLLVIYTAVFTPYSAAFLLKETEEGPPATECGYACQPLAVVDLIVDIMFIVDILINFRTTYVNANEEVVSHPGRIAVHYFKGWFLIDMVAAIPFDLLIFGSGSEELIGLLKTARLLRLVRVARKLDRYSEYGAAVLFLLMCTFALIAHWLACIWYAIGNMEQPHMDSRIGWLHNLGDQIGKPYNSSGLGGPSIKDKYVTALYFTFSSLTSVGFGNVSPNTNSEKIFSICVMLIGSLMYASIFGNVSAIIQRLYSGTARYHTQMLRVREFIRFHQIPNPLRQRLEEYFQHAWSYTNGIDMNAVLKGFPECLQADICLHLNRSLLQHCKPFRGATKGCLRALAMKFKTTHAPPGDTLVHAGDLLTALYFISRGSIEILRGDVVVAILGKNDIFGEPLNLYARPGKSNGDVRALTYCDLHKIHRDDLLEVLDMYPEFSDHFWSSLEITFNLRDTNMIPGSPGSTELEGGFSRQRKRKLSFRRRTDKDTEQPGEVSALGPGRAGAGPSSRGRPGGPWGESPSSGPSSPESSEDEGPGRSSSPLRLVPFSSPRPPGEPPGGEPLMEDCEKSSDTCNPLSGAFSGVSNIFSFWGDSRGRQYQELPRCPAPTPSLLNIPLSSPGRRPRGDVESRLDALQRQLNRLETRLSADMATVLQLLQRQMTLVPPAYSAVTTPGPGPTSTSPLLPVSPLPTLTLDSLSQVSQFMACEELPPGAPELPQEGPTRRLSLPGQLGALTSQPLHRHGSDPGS

Sequence of Delta-type opioid receptor (P41143 whole entry): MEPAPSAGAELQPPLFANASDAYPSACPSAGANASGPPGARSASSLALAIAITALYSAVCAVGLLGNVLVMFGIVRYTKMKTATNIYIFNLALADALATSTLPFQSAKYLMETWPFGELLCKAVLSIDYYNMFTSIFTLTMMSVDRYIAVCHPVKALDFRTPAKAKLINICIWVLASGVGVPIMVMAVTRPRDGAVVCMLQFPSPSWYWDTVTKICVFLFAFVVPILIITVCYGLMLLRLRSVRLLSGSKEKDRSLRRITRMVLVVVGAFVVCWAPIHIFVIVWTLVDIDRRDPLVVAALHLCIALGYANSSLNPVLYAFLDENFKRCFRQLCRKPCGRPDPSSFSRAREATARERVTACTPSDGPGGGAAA

`CCN(CC)C(=O)c1ccc([C@H](c2cccc(NC(=O)C3CC3)c2)N2CCN(Cc3ccc(F)cc3)CC2)cc1`: the microsomal CLint in series [1] came out at 150 µL/min/mg. Moreover, in the series on MDR1 (P-gp), human, the apparent permeability from apical to basolateral (Papp A→B) – broadly, the apparent permeability from the apical to the basolateral side of a cell layer – is less than 0.1 ×10⁻⁶ cm/s. Moreover, the 50% inhibitory concentration (IC50) (commonly the midpoint of a concentration-inhibition curve) came out at 0.29 nM in series [2] and 11000 nM in series [3]. In addition, in the series with HEK293, the Ratio IC50 was 5200.

`O=C(Nc1cccc([C@@H](c2ccc(C(=O)N3CCC3)cc2)N2CCN(Cc3ccc(F)cc3)CC2)c1)C1CC1`: in series [1], the microsomal CLint was 49 µL/min/mg. Further, the apical-to-basolateral permeability (Papp A→B) in the series with MDR1 (P-gp), human is less than 0.1 ×10⁻⁶ cm/s. In addition, the results for the IC50 in series [2] and in series [3] were 0.9 nM and 3600 nM, respectively. Also, the Ratio IC50 in the series with HEK293 was determined as 480.

With `CN(CCO)C(=O)c1ccc([C@H](c2cccc(NC(=O)C3CC3)c2)N2CCN(Cc3ccc(F)cc3)CC2)cc1`, the microsomal CLint in series [1] amounted to 36 µL/min/mg. For the same molecule, the Papp A→B in the series on MDR1 (P-gp), human was less than 0.1 ×10⁻⁶ cm/s. The results for the IC50 in series [2] and in series [3] were 0.27 nM and 15000 nM, respectively. Further, the Ratio IC50 in the series on HEK293 was 11000.

As for `CCN(C)C(=O)c1ccc([C@H](c2cccc(NC(=O)C3CCC3)c2)N2CCN(Cc3cccnc3)CC2)cc1`, in series [1], the microsomal CLint came to 85 µL/min/mg. Further, in the series on MDR1 (P-gp), human, the Papp A→B was less than 0.1 ×10⁻⁶ cm/s. For the same molecule, the IC50 in series [2] came to 6.6 nM; in series [3], 28000 nM. For the same molecule, the Ratio IC50 in the series on HEK293 is greater than 1500.

As to `CCOC(=O)Nc1cccc([C@@H](c2ccc(C(=O)N(C)CC)cc2)N2CCN(Cc3c[nH]c(C)n3)CC2)c1`, the microsomal CLint in series [1] is less than 4 µL/min/mg. Also, the apical-to-basolateral permeability (Papp A→B) with MDR1 (P-gp), human is less than 0.1 ×10⁻⁶ cm/s. In addition, the half-inhibitory concentration (IC50) in series [2] was 0.7 nM; in series [3], greater than 33000 nM. The Ratio IC50 with HEK293 is greater than 12000.

For the molecule `CCOC(=O)Nc1cccc([C@@H](c2ccc(C(=O)N(CC)CC)cc2)N2CCN(Cc3cscn3)CC2)c1`, the microsomal CLint in series [1] is 210 µL/min/mg. For the same molecule, in the series on MDR1 (P-gp), human, the Papp A→B was less than 0.1 ×10⁻⁶ cm/s. For the same molecule, the IC50 in series [2] amounted to 0.071 nM; in series [3], 5400 nM. In addition, the Ratio IC50 with HEK293 is 6200.

Take `CCN(CC)C(=O)c1ccc([C@H](c2cccc(NC(=O)OC)c2)N2CCN(Cc3cccnc3)CC2)cc1`: the microsomal CLint in series [1] is 110 µL/min/mg. Moreover, the Papp A→B in the series with MDR1 (P-gp), human was found to be 0.3 ×10⁻⁶ cm/s.

With `CCOC(=O)Nc1ccccc1[C@@H](c1ccc(C(=O)N(CC)CC)cc1)N1CCN(Cc2ccccn2)CC1`, the microsomal CLint in series [1] worked out at 650 µL/min/mg. Besides, the apical-to-basolateral permeability (Papp A→B) in the series with MDR1 (P-gp), human turned out to be 0.43 ×10⁻⁶ cm/s. In addition, the figures for the IC50 in series [2] and in series [3] were 1.4 nM and 9900 nM, respectively. Besides, the Ratio IC50 in the series on HEK293 was greater than 6000.

For the molecule `CCOC(=O)Nc1cccc([C@@H](c2ccc(C(=O)N3CCC3)cc2)N2CCN(Cc3cccnc3)CC2)c1`, in series [1], the microsomal CLint was 53 µL/min/mg. For the same molecule, in the series with MDR1 (P-gp), human, the apparent permeability from apical to basolateral (Papp A→B) was determined as 0.18 ×10⁻⁶ cm/s. For the same molecule, the results for the IC50 in series [2] and in series [3] were 4.1 nM and 11000 nM, respectively. In the series on HEK293, the Ratio IC50 is greater than 2200.

In the case of `CCN(C)C(=O)c1ccc([C@H](c2cccnc2)N2CCN(Cc3cscn3)CC2)cc1`, the microsomal CLint in series [1] amounted to 40 µL/min/mg. Besides, the Papp A→B in the series with MDR1 (P-gp), human was less than 0.1 ×10⁻⁶ cm/s. In addition, in series [2], the half-maximal inhibitory concentration (IC50) was 4.7 nM.

For `CCN(C)C(=O)c1ccc([C@H](c2cccnc2)N2CCN(Cc3ccccn3)CC2)cc1`, in series [1], the microsomal CLint was 33 µL/min/mg. Besides, in the series on MDR1 (P-gp), human, the apparent permeability from apical to basolateral (Papp A→B) is 0.12 ×10⁻⁶ cm/s. Besides, the IC50 was found to be 2 nM in series [2] and 13000 nM in series [3]. In addition, the Ratio IC50 in the series on HEK293 is greater than 5100.

Turning to `CCOC(=O)Nc1ccc([C@@H](c2ccc(C(=O)N(CC)CC)cc2)N2CCN(Cc3cscn3)CC2)cc1`, in series [1], the microsomal CLint worked out at 21 µL/min/mg. In addition, in the series on MDR1 (P-gp), human, the apical-to-basolateral permeability (Papp A→B) worked out at 0.13 ×10⁻⁶ cm/s. In addition, the figures for the IC50 in series [2] and in series [3] were 1.3 nM and 7300 nM, respectively. For the same molecule, the Ratio IC50 with HEK293 came to 2700.

In the case of `CCN(C)C(=O)c1ccc([C@H](c2cccc(NC(=O)C3CC3)c2)N2CCN(Cc3nc(C)cs3)CC2)cc1`, the microsomal CLint in series [1] was 160 µL/min/mg. Further, the IC50 was greater than 100 nM in series [2] and 18000 nM in series [3]. Further, in the series on HEK293, the Ratio IC50 was less than 100.

Take `CCN(C)C(=O)c1ccc([C@H](c2cccc(NC(=O)C3CC3)c2)N2CCN(CCCOC)CC2)cc1`: in series [1], the microsomal CLint was less than 4 µL/min/mg. The 50% inhibitory concentration (IC50) in series [2] turned out to be 23 nM; in series [3], 13000 nM. Further, in the series with HEK293, the Ratio IC50 came to 33.

Take `CCOC(=O)Nc1cccc([C@@H](c2ccc(C(=O)N(C)CC)cc2)N2CCN(Cc3nc[nH]c3C)CC2)c1`: the microsomal CLint in series [1] stood at 17 µL/min/mg. Further, the Papp A→B in the series with MDR1 (P-gp), human is less than 0.1 ×10⁻⁶ cm/s. Besides, the IC50 in series [2] is 0.26 nM; in series [3], greater than 33000 nM. Also, the Ratio IC50 in the series with HEK293 worked out at 14000.

In the case of `CCN(C)C(=O)c1ccc([C@H](c2ccccn2)N2CCN(Cc3ccccn3)CC2)cc1`, the microsomal CLint in series [1] is 20 µL/min/mg. Also, the apical-to-basolateral permeability (Papp A→B) in the series with MDR1 (P-gp), human was 0.25 ×10⁻⁶ cm/s. Also, the results for the IC50 in series [2] and in series [3] were 5.2 nM and greater than 33000 nM, respectively. Also, the Ratio IC50 in the series with HEK293 is greater than 1900.

In the case of `CCN(CC)C(=O)c1ccc([C@H](c2cccc(NC(=O)C3CC3)c2)N2CCN(Cc3ccccn3)CC2)cc1`, the microsomal CLint in series [1] came to 260 µL/min/mg. Moreover, the results for the half-maximal inhibitory concentration (IC50) in series [2] and in series [3] were 0.068 nM and 20000 nM, respectively. Further, the Ratio IC50 with HEK293 is greater than 120000.

With `CCN(CC)C(=O)c1ccc([C@H](c2cccc(NC(=O)OC)c2)N2CCN(Cc3cncs3)CC2)cc1`, the microsomal CLint in series [1] is 100 µL/min/mg. Further, the apparent permeability from apical to basolateral (Papp A→B) in the series on MDR1 (P-gp), human was 0.22 ×10⁻⁶ cm/s. This molecule yielded an IC50 in series [2] of 0.35 nM.

Turning to `CCOC(=O)Nc1ccccc1[C@@H](c1ccc(C(=O)N(CC)CC)cc1)N1CCN(Cc2cscn2)CC1`, in series [1], the microsomal CLint came to 430 µL/min/mg. In addition, the apparent permeability from apical to basolateral (Papp A→B) in the series on MDR1 (P-gp), human is less than 0.1 ×10⁻⁶ cm/s.

On to `CCN(CC)C(=O)c1ccc([C@H](c2cccc(NC(=O)C3CC3)c2)N2CCN(CCOC)CC2)cc1`, for which, in series [1], the microsomal CLint came to 26 µL/min/mg. Besides, the Papp A→B with MDR1 (P-gp), human was less than 0.1 ×10⁻⁶ cm/s. The figures for the IC50 in series [2] and in series [3] were 1.1 nM and greater than 30000 nM, respectively. Further, the Ratio IC50 in the series on HEK293 was greater than 9400.

As for `CCN(C)C(=O)c1ccc([C@H](c2cccc(NC(=O)OC)c2)N2CCN(Cc3cscn3)CC2)cc1`, the microsomal CLint in series [1] worked out at 38 µL/min/mg. In addition, the Papp A→B in the series with MDR1 (P-gp), human was 0.12 ×10⁻⁶ cm/s. Moreover, the IC50 in series [2] stood at 0.094 nM; in series [3] it was 17000 nM. In addition, the Ratio IC50 with HEK293 amounted to 15000.

Source of the values: ChEMBL document CHEMBL1938393, “Multiparameter exploration of piperazine derivatives as δ-opioid receptor agonists for CNS indications” (Bioorg Med Chem Lett, 2012).
